HIF activator: HIF pathway transcriptional activation; 0.32% of 300,000 active; U2OS HRE-luciferase reporter, luminescence; normalized: DMSO 0%, desferrioxamine 100%; activation, % at 7.5 µM (by protocol); AID 1910;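 active means mean activation of at least 10% of the iron chelator positive control signal, with at least half of replicates also reaching 10%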
Calb FLC: C. albicans growth modulation with fluconazole. AID 1979. growth inhibition, % (test concentration not listed). C. albicans CaCi-2 (fluconazole-resistant clinical isolate) + fluconazole, Alamar Blue growth, 48 h. 0.57% of 300,000 active;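 active means growth inhibition above about 58% in most replicates, limit read from the data, passing the limit was not always enough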;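 further: all wells also contain fluconazole at 8 µg/ml as a sub-toxic cotreatment; 0% = median of DMSO wells and 100% = median of geldanamycin control wells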
procasp3 activ: activators of human procaspase-3; P42574; recombinant procaspase-3 D3A, Ac-DEVD-pNA absorbance 405 nm; activation, % at 8.5 µM; 0.11% of 330,000 active;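 active means activation above the mean of all tested compounds plus 3 SD, cut at about 21% in these data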;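 further: 0% = DMSO alone and 100% = DMSO wells spiked with extra 5 µM PC-3 D3A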
Target sequence (P42574 whole entry D9A/D28A/D175A): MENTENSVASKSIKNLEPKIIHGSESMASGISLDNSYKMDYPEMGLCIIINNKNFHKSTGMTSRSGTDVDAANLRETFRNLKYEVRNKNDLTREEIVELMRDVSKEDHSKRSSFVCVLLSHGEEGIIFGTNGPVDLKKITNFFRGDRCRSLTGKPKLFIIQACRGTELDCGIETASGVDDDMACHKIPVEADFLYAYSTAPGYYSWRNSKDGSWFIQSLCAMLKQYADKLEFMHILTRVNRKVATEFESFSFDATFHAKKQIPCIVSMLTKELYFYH
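assay system = Procaspase-3 D3A mutant | signal = absorbance at 405 nm, 0 and 120 min | times = 1 h preincubation plus 2 h reaction at 25 °C | repeats = single replicate | read-out = % activation between DMSO and enzyme-spiked controls | medium = Zinc-free HEPES saline buffer with Triton X-100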
FXN GAA850 act: frataxin GAA850 promoter activation | AID 540364 | HEK293 lucGAA850 FXN promoter luciferase reporter, 24 h; percent of 10 µM SAHA response | 0.56% of 360,000 active | activation, % at 6 µM;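 active means activation above the average of all compounds screened plus 3 SD, cutoff fixed separately per campaign, cut at about 7.5% in these data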;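 further: 0% = DMSO wells and 100% = 10 µM SAHA wells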
Neddyl block: inhibitors of human cullin neddylation; 0.58% of 360,000 active; P61081+Q13564; TR-FRET cullin neddylation, biochemical; inhibition, % at 25 µM; in the data active means inhibition above about 36%
proCasp7 act: counter-screen: procaspase-7 (human) activation; 0.093% of 330,000 active; activation, % at 8.5 µM; AID 463210; recombinant procaspase-7, Ac-DEVD-pNA absorbance 405 nm; D23A/D198A/D206A triple mutant, cannot self-cleave; scale: DMSO 0, 5 µM enzyme 100; P55210;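 active means percent activation above the screen-wide mean plus 3 SD, cut at about 25% in these data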
Target sequence (P55210 whole entry D23A/D198A/D206A): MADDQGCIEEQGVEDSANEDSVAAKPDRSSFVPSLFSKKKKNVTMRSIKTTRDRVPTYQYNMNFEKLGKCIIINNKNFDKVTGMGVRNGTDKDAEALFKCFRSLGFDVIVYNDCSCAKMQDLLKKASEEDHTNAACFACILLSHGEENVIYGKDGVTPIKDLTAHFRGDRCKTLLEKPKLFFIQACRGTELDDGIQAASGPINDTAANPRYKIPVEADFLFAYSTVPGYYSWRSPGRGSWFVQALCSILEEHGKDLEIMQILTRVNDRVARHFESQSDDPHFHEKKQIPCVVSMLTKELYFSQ
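System: Procaspase-7 triple mutant (PC-7 D3A); measure: % activation from two-timepoint absorbance difference, scaled to controls; times: 1 h compound preincubation, 2 h substrate cleavage, 25 °C; also added: Ac-DEVD-pNA substrate, 400 µM as added; measured by: Epi-absorbance of released pNA at 405 nm, two timepoints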
Neddyl conf: cullin neddylation inhibition, confirmation. AID 652217. calls only at 25 µM. TR-FRET cullin neddylation biochemical assay. shares compounds with Neddyl block. 13% of 1,800 active; in the data active means inhibition above about 40%;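 further: neddylation substrate is the cullin 1 ring ligase complex with SKP2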
* hit, by the source's call; i = inactive; u = inconclusive; x = no result given; + = active, no number. Rows were chosen to be rich in hits. Some 1.9% of all compounds tested hit in one or more screens of this group.

SMILES | HIF activator | Calb FLC | procasp3 activ | FXN GAA850 act | Neddyl block | proCasp7 act | Neddyl conf
CC(=O)c1ccc2c3c(cccc13)CC2 | 0 | 5 | 2 | 1 | 38* | 0 | i
CCOC(=O)c1oc2cc(O)cc(C)c2c1C | x | x | x | 3 | 41* | x | +
CCCCc1cc(=O)oc2cc(OC3CCCCC3=O)ccc12 (stereo not drawn) | -1 | -4 | -2 | -1 | 39* | 2 | i
O=C(NNC(=S)Nc1ccc(Cl)c(Cl)c1)c1ccccn1 | 60* | 102* | -3 | 0 | 33 | -11 | x
COc1ccc(Cl)cc1NC(=O)CN(C)CC(=O)Nc1c(C)n(C)n(-c2ccccc2)c1=O | x | x | 0 | -2 | 30 | -1 | x
NC(Cc1ccc(C(F)(F)F)cc1)c1csc(Nc2cc(NCc3ccco3)ncn2)n1 (stereo not drawn) | x | x | x | 0 | -8 | x | x
COc1cc(/C=C/C(=O)NCCN2CCOCC2)cc(OC)c1OC | 0 | 14 | 2 | 2 | 44* | 8 | i
CC(C)CC[n+]1ccn(-c2nc3ccccc3nc2[N-]S(=O)(=O)c2ccc(Cl)cc2)c1 | -1 | -7 | -6 | 1 | 39* | 2 | i
Cc1ccc(Cl)cc1NC(=O)C(=O)N/N=C/c1ccc2c(c1)OCO2 | x | -27 | x | 1 | 39* | x | i
CC1Cc2ccccc2N1C(=O)c1cc2c(=O)n3ccccc3nc2n1C (stereo not drawn) | 0 | 34 | 7 | -7 | 48* | 0 | +
Cc1c(C)c2cc(Cl)c(OCc3nn[nH]n3)cc2oc1=O | 0 | 1 | 3 | 0 | 47* | 5 | i
CC(=O)Nc1ccc(NC(=O)CCCN2C(=O)c3ccccc3C2=O)cc1 | 0 | 108* | -1 | 0 | -15 | -2 | x
COC(=O)[C@@H]1CCCN1Cc1nc(Cc2ccc(OC)c(OC)c2)no1 | 0 | 10 | 3 | 0 | 1 | 9 | x
COc1cc(NC(=O)Cc2ccccc2)ccc1NC(=O)c1ccccc1 | 0 | 10 | 5 | 0 | 43* | 1 | i
CCC(=O)NC(c1ccco1)c1cc(Cl)c2cccnc2c1O (stereo not drawn) | 2 | 90* | -11 | -1 | -1 | -15 | x
CCCNC(=O)c1ccc2c(=O)c(O)c(C)[nH]c2c1 | 1 | -3 | 5 | 2 | 9 | 2 | x
CC(C)CN(C(=O)COc1ccccc1C(=O)NCc1ccccc1)C1CCS(=O)(=O)C1 (stereo not drawn) | x | x | x | 0 | -4 | x | x
Cc1ccc(-n2nnnc2C(Cl)(Cl)c2nnnn2-c2ccc(C)cc2)cc1 | 1 | 103* | -18 | 4 | 11 | -37 | x
CCC1CCCN1Cn1cnc2c([nH]c3ccccc32)c1=O (stereo not drawn) | 0 | 5 | 13 | 0 | 41* | 12 | i
COc1ccc(Cl)c2sc(NC(=O)C3=COCCO3)nc12 | 0 | 16 | 15 | 0 | 42* | 5 | i
COc1ccc(OC)c(NC(=O)C2(C)CCN2Cc2ccccc2Cl)c1 (stereo not drawn) | x | x | x | 1 | 7 | x | x
Cc1ccccc1CC(=O)Nc1ccc2c(C)cc(=O)oc2c1 | 1 | -3 | 2 | 1 | 44* | 7 | i
O=C1NC(c2ccccc2Cl)Nc2ccccc21 (stereo not drawn) | 0 | -5 | 5 | -1 | x | -4 | x
Cc1ccc(-c2[nH]ncc2/C=N/n2c(COc3ccccc3)nc3ccccc3c2=O)cc1 | 0 | 2 | 7 | -4 | 0 | 2 | x
O=C1CCCC2=C1C(c1ccccc1O)C1=C(CCCC1=O)O2 | 0 | u | 1 | 2 | 3 | -8 | x
SMILES | HIF activator | Calb FLC | procasp3 activ | FXN GAA850 act | Neddyl block | proCasp7 act | Neddyl conf
CCN(CC)CCN(C(=O)c1cc2ccccc2cc1OC)c1nc2ccc(OC)cc2s1 | -1 | 80* | 6 | 0 | 11 | 3 | x
CCOc1ccc(-n2c(-c3ccccc3)c[n+]3c2CCCCC3)cc1 | 0 | 87* | 7 | -2 | 2 | -7 | x
O=C(NCC(c1ccco1)N1CCCCC1)C(c1ccccc1)c1ccccc1 (stereo not drawn) | 0 | 2 | 0 | -7 | 0 | 3 | x
C[C@@H]1CN([C@H](C)CO)C(=O)CCCn2cc(nn2)CO[C@H]1CN(C)S(=O)(=O)c1ccccc1C#N | x | x | x | 2 | 8 | x | x
O=C(NCc1cccs1)c1cccn2c(=O)c3sccc3nc12 | 0 | 0 | -9 | 2 | 43* | -3 | i
COCc1cc(C)nc2sc(C(=O)OC)c(N)c12 | 0 | 7 | -4 | 2 | 43* | 9 | x
CC(C)C(=O)NC(c1ccccc1)c1cc([N+](=O)[O-])c2cccnc2c1O (stereo not drawn) | 2 | 0 | -14 | 2 | -22 | -16 | x
O=C(Cc1ccc(Cl)cc1)NNC(=O)Nc1cccc2ccccc12 | 0 | 5 | 2 | 0 | 3 | -3 | x
OC(CCCN1CCCCC1)(c1ccccc1)c1ccc(C(F)(F)F)cc1 (stereo not drawn) | x | x | x | -1 | -4 | x | x
O=c1[nH]c2ccccc2nc1-c1ccccc1 | 1 | -4 | 2 | 5 | 50* | -1 | +
COc1cc(/C=C2/SC(=S)N(CC(=O)O)C2=O)ccc1OCC(=O)Nc1ccc(C)c(C)c1 | 0 | -11 | -5 | 0 | -12 | -5 | x
CCOc1ccc2[nH]c(=O)c(CN(Cc3ccco3)C(CC)c3nnnn3Cc3ccccc3)cc2c1 (stereo not drawn) | 0 | 16 | -21 | 3 | 41* | -32 | i
CCOc1ccccc1N1CCN(Cc2cn[nH]c2-c2ccc(F)cc2)CC1 | 0 | -14 | -5 | 2 | 3 | 3 | x
COc1ccc(-c2cc(=Nc3ccc(C(=O)O)cc3)c3cc(C)ccc3o2)cc1 | 1 | -4 | 2 | 3 | x | -8 | x
CCCC(=O)NC(c1cccs1)c1cc([N+](=O)[O-])c2cccnc2c1O (stereo not drawn) | -33 | 40 | -17 | -2 | -22 | -33 | x
CN(c1ccccc1)S(=O)(=O)c1cccc(C(=O)NCC(c2cccs2)N2CCOCC2)c1 (stereo not drawn) | x | x | x | 0 | 3 | x | x
Cc1cccc(NS(=O)(=O)c2ccc(C3CCCCC3)cc2)n1 | 0 | 10 | 6 | -1 | 38* | 0 | i
CCCCn1c(=NC(=O)c2ccc3c(c2)OCO3)c(C#N)cc2c(=O)n3cccc(C)c3nc21 | x | x | -6 | 1 | 55* | -5 | i
Cc1cc(Cl)ccc1NC(=O)C(=O)N/N=C/c1ccc2c(c1)OCO2 | 0 | -6 | 8 | 1 | 43* | 5 | i
CCOC(=O)c1cc(N2CCCCC2)nc2ccccc12 | x | x | x | 1 | x | x | x
COc1cc(F)ccc1-c1cc(C(=O)Nc2ccc(NC(C)=O)cc2)[nH]n1 | x | x | x | 0 | 54* | x | +
Cc1cccc(C)c1-n1nnnc1C(c1ccnc2ccccc12)N(C)Cc1ccccc1 (stereo not drawn) | x | x | x | x | 3 | x | x

Screens deposited in PubChem by several laboratories.
